# Measured values pooled from the literature.
# Each line is one published result; the experiments were not run side by side.
# Kir1 channel protein: Kir1 channel protein (Aedes aegypti, UniProt L0EQS9)
# PDE11A: Dual 3',5'-cyclic-AMP and -GMP phosphodiesterase 11A (PDE11A, Homo sapiens, UniProt Q9HCR9)
# CYP2E1: Cytochrome P450 2E1 (CYP2E1, Homo sapiens, UniProt P05181)
# MMP14: Matrix metalloproteinase-14 (MMP14, Homo sapiens, UniProt P50281)
# FLT1: Vascular endothelial growth factor receptor 1 (FLT1, Homo sapiens, UniProt P17948)
# TGM2: Protein-glutamine gamma-glutamyltransferase (TGM2, Homo sapiens, UniProt P21980)
# NTSR1: Neurotensin receptor type 1 (NTSR1, Homo sapiens, UniProt P30989)
# ABHD6: Monoacylglycerol lipase ABHD6 (ABHD6, Homo sapiens, UniProt Q9BV23)
Structure (SMILES),target,test,system,conditions,IC50 [µM]
O=[N+]([O-])c1ccc(N2CCN(S(=O)(=O)c3ccc(F)cc3)CC2)cc1NCc1ccccn1,Kir1 channel protein,"ion current, inhibitor, patch clamp",,,0.0355
O=C(Nc1c[nH]nc1C(=O)NC1CCNCC1)c1cc(F)cc(F)c1,"Cyclin-dependent kinase 17 (CDK17, Homo sapiens, UniProt Q00537)","target engagement in cells, BRET",,,1.9
COc1ccc(CNc2c(CO)cnc3c(C4CC4)cc(C#N)cc23)cn1,PDE11A,"enzyme activity, inhibitor",,,> 10
CCc1cc(/C(C)=N/OCc2ccc(C3CCCCC3)c(C(F)(F)F)c2)ccc1CN1CC(C(=O)O)C1,CYP2E1,"enzyme activity, inhibitor","human, liver microsomes",20 min,> 0.5
COc1ccc2c(Oc3ccc4c(C(=O)Nc5ccccc5N)cccc4c3)ccnc2c1,"RAC-beta serine/threonine-protein kinase (AKT2, Homo sapiens, UniProt P31751)","enzyme activity, inhibitor",,,> 0.5
Cc1noc(-c2cc3cc(-c4nc(C(=O)NCc5ccncc5)[nH]c4C)ccc3[nH]2)n1,MMP14,"enzyme activity, inhibitor",,,> 20
CC(C)(C)c1cc(Cc2cc(C(C)(C)C)c(O)c(C(C)(C)C)c2)cc(C(C)(C)C)c1O,"Sarcoplasmic/endoplasmic reticulum calcium ATPase 1 (ATP2A1, Oryctolagus cuniculus, UniProt P04191)","ATPase activity, inhibitor, absorbance",,pH 7.3,17
O=C(O)CC(=O)C(=O)O,"L-lactate dehydrogenase B chain (LDHB, Homo sapiens, UniProt P07195)","enzyme activity, inhibitor",,,1020
O=c1c(O)c(-c2ccc(O)c(O)c2)oc2cc(O)cc(O)c12,CYP2E1,"enzyme activity, inhibitor, HPLC",,,104
Cc1noc(-c2cc3cc(-c4nc(C(=O)NCC5CCOCC5)[nH]c4C)ccc3[nH]2)n1,MMP14,"enzyme activity, inhibitor",,,> 20
Cc1ccc(C(=O)Nc2ccc(Oc3cc4cnn(C)c4cc3-c3cn[nH]c3)c(F)c2)c(=O)n1-c1ccc(F)cc1,FLT1,"enzyme activity, inhibitor, radiometric",,,0.076
O=[N+]([O-])c1ccc(N2CCN(S(=O)(=O)c3ccc(F)cc3)CC2)cc1NCc1cccnc1,Kir1 channel protein,"ion flux, inhibitor",,,0.47
C=CC(=O)Nc1cc(Nc2nccc(Nc3cc(Cl)c(F)cc3C(C)(C)O)n2)c(OC)cc1N1CC[C@@H](N(C)C)C1,CYP2E1,"enzyme activity, inhibitor","human, liver microsomes",,> 30
N#Cc1ccc(N2CCN(S(=O)(=O)c3ccc(Cl)cc3)CC2)cc1NCc1ccncc1,Kir1 channel protein,"ion flux, inhibitor",,,0.738
Cn1nc(C(=O)NCc2ccc(C(=O)O)cc2)cc1-c1ccc2[nH]c(-c3ccncc3)cc2c1,MMP14,"enzyme activity, inhibitor",,,> 20
CN1CCN(c2ccc(Nc3ncc4cc(C#N)c(=O)n(C5CCCC5)c4n3)cc2)CC1,"Receptor tyrosine-protein kinase erbB-4 (ERBB4, Homo sapiens, UniProt Q15303)","enzyme activity, inhibitor",,,3.09
O=C(O)c1cc2ccccc2c(Cc2c(O)c(C(=O)O)cc3ccccc23)c1O,"DNA polymerase eta (POLH, Homo sapiens, UniProt Q9Y253)","enzyme activity, inhibitor",,,79
Cn1cc(-c2cc3cc(-c4cc(C(=O)NCc5ccc(C(=O)O)cc5)nn4C)ccc3[nH]2)cn1,MMP14,"enzyme activity, inhibitor",,,> 20
O=C1Nc2cc(Oc3ccc4c(c3)NC(=O)C4=O)ccc2C1=O,TGM2,"enzyme activity, inhibitor",,,30 to 40
CSc1ccc(/C=C2/C(C)=C(CC(=O)O)c3cc(F)ccc32)cc1,PDE11A,"enzyme activity, inhibitor",,,> 100
Cc1cnc(-c2ccc(-c3ccc(NC(=O)Nc4c(F)cc(F)cc4F)cc3F)c3c2C(=O)NC3)[nH]1,FLT1,"enzyme activity, inhibitor",,,> 1
CCNC(=O)c1nc(-c2ccc3[nH]c(-c4nc(C)no4)cc3c2)c(C)[nH]1,MMP14,"enzyme activity, inhibitor",,,> 20
CC[C@H](C)[C@H](NC(C)=O)C(=O)N[C@@H](CCC(=O)O)C(=O)N[C@H](C(=O)N[C@H](C=O)CC(=O)O)[C@@H](C)O,"Caspase-4 (Casp4, Mus musculus, UniProt P70343)","enzyme activity, inhibitor",,,0.086
O=C(Nc1cccnc1)N1CCC(Cc2cccc(Oc3ccc(C(F)(F)F)cn3)c2)CC1,"Arylacetamide deacetylase (Homo sapiens, UniProt P22760)","enzyme activity, inhibitor",,,> 10
O=[N+]([O-])c1ccc(N2CCN(S(=O)(=O)c3ccc(F)cc3)CC2)cc1NCc1ccco1,Kir1 channel protein,"ion flux, inhibitor",,,1.29
COc1ccc(F)cc1C(=O)NCc1ccc(-c2nn([C@@H](C)C(F)(F)F)c(N)c2C(N)=O)cc1,"Tyrosine-protein kinase BTK (BTK, Homo sapiens, UniProt Q06187, C481G)","phosphorylation in cells, inhibitor",,,0.0139
Cc1cc(O)cc(C)c1C[C@H](NC(=O)[C@@H]1CCCN1C(=O)[C@H](CCCNC(=N)N)NC(=O)[C@H](CCCNC(=N)N)N(C)C(=O)CNC(=O)[C@@H](CO)NC(=O)CNC(=O)[C@H](Cc1cn(CCNC(=O)[C@H](CCCNC(=N)N)NC(=O)[C@H](CC(C)C)NC(=O)C2OC2C(=O)O)nn1)NC(=O)CN1CCN(CC(=O)O)CCN(CC(=O)O)CCN(CC(=O)O)CC1)C(=O)N[C@H](C(=O)N[C@@H](CC(C)C)C(=O)O)C(C)(C)C (mixture of isomers),NTSR1,"ligand displacement, radioligand",,,0.073
O=S(=O)(c1ccc(Cl)cc1)N1CCN(c2cccc(NCc3ccncc3)c2)CC1,Kir1 channel protein,"ion flux, inhibitor",,,4 to 9
O=C(Oc1nsnc1N1CCOCC1)N1CCCCC1,ABHD6,"enzyme activity, inhibitor, fluorescence",,lysate,0.085
COc1cc2c(NC3CCN(C)CC3)nc(N3CCCN(C)CC3)nc2cc1OCCOCCN(C)C,"Lysine-specific demethylase 4E (KDM4E, Homo sapiens, UniProt B2RXH2)","enzyme activity, inhibitor",,,> 57
O=[N+]([O-])c1ccc(N2CCN(S(=O)(=O)c3ccc(F)cc3)CC2)cc1NCc1ccncc1,Kir1 channel protein,"ion current, inhibitor, patch clamp",,,0.0497
Cc1cc(O)cc(C)c1C[C@H](NC(=O)[C@@H]1CCCN1C(=O)[C@H](CCCNC(=N)N)NC(=O)[C@H](CCCNC(=N)N)N(C)C(=O)[C@@H](CCC(N)=O)NC(=O)[C@@H](CCC(N)=O)NC(=O)[C@@H](CCC(N)=O)NC(=O)[C@H](Cc1cn(CCNC(=O)[C@H](CC(C)C)NC(=O)[C@H](CC(C)C)NC(=O)C2OC2C(=O)O)nn1)NC(=O)CN1CCN(CC(=O)O)CCN(CC(=O)O)CCN(CC(=O)O)CC1)C(=O)N[C@H](C(=O)N[C@@H](CC(C)C)C(=O)O)C(C)(C)C (mixture of isomers),NTSR1,"ligand displacement, radioligand",,,0.092
O=S(=O)(c1ccc(F)cc1)N1CCN(c2cccc(NCc3ccncc3)c2)CC1,Kir1 channel protein,"ion flux, inhibitor",,,4 to 9
Cn1nc(C(=O)NCc2ccc(C(=O)O)cc2)cc1-c1ccc2[nH]c(-c3cccnc3)cc2c1,MMP14,"enzyme activity, inhibitor",,,> 20
O=C1Nc2ccc(I)cc2/C1=C/c1cc(Br)c(O)c(Br)c1,TGM2,"enzyme activity, inhibitor",,,50
O=S(=O)(c1ccc(Cl)cc1)N1CCN(c2ccnc(NCc3ccncc3)c2)CC1,Kir1 channel protein,"ion flux, inhibitor",,,4 to 9
O=C(Oc1nsnc1N1CCc2ccccc2C1)N1CCCCC1,ABHD6,"enzyme activity, inhibitor, fluorescence",,lysate,0.46
